ChEMBL document CHEMBL4342471, “Discovery of Thieno[2,3-d]pyrimidine-Based Hydroxamic Acid Derivatives as Bromodomain-Containing Protein 4/Histone Deacetylase Dual Inhibitors Induce Autophagic Cell Death in Colorectal Carcinoma Cells” (J Med Chem, 2020)
Calls of active or inactive are those of the source. The calls are words filed in the database; no cut-off is given here.

Legend:
[1] = species on record: Homo sapiens; experiment: Inhibition of BRD4/HDAC in human HCT116 cells assessed as inhibition of IL6-JAK-STAT3 signaling pathway by measuring decrease in LIFR expression at 0.5 uM after 24 hrs by Western blot analysis; format: cell-based
In short: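 HCT-116 cells treated 24 h with 0.5 µM, 5.0 µM or 10 µM test agent depending on compound; OSMR, LIFR and downstream pathway proteins detected by western blot.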

[2] = molecular target: Histone deacetylase 5 (Homo sapiens, UniProt Q9UQL6); experiment: Inhibition of HDAC5 (unknown origin) using biotinylated histone H3 KAc peptide (1 to 21 residues) as substrate by HTRF assay
[3] = species on record: Homo sapiens; experiment: Inhibition of BRD4/HDAC in human HCT116 cells assessed as increase in caspase 9 cleavage at 0.2 to 0.5 uM measured after 24 hrs by Western blot analysis; format: cell-based
[4] = Toxicity in BALB/cAnNCrl mouse xenografted with human HCT116 cells assessed as effect on liver morphological changes at 15 to 30 mg/kg, po administered on day 1 to day 19 measured on day 19 by hematoxylin and eosin staining based assay; format: organism-based; settings: in vivo
In short: (§1)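 HCT-116 xenograft mice dosed orally at 15 or 30 mg/kg for 19 days, saline as vehicle control; body weights tracked, and main organs sectioned and H&E-stained at study end.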

[5] = tested on: HCT-116; experiment: Antiproliferative activity against human HCT116 cells assessed as reduction in cell viability measured after 24 to 48 hrs by MTT assay; format: functional, cell-based
[6] = species on record: Homo sapiens; experiment: Inhibition of BRD4/HDAC in human HCT116 cells assessed as increase in OSM mRNA level at 0.5 uM after 24 hrs by RT-PCR analysis; format: cell-based
In short: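 HCT-116 cells incubated 24 h with test agent (0.5 µM, 2.0 µM or 10 µM depending on compound); IL6, OSM, LIF and CTF1 mRNA levels then quantified.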

[7] = tested on: HCT-116; experiment: Induction of apoptotic cell death in human HCT116 cells by Annexin-V FITC/propidium iodide staining-based flow cytometry; format: functional
[8] = tested on: Mus musculus; experiment: In vivo inhibition of HDAC in BALB/cAnNCrl mouse xenografted with human HCT116 cells assessed as increase in acetylated histone H3 level in tumor tissue at 15 to 30 mg/kg, po administered on day 1 to day 19 measured on day 19 by immunohistochemical analysis; format: functional, organism-based
In short: (§2)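 HCT-116 xenograft mice were dosed orally at 15 or 30 mg/kg, or 30 mg/kg for reference agents, for 19 days, with vehicle or saline controls. Tumor sections were stained for Ki-67, c-Myc, Ac-H3, BRD4, LC3-II, LIFR and p-STAT3 by immunohistochemistry, and TUNEL staining was used as the apoptosis marker.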

[9] = AUC (0 to infinity) in Sprague-Dawley rat at 30 mg/kg, po measured up to 1440 mins by UPLC-QTOF/MS analysis; format: ADME, organism-based; set-up: dose 30 mg/kg, route oral, time infinity; settings: in vivo
[10] = tested on: HCT-116; experiment: Induction of apoptosis in human HCT116 cells assessed as necrotic cells at 0.2 uM by Annexin-V FITC/propidium iodide staining-based flow cytometry (reference value: 0.304 %); format: functional
[11] = Toxicity in BALB/cAnNCrl mouse xenografted with human HCT116 cells assessed as effect on spleen morphological changes at 15 to 30 mg/kg, po administered on day 1 to day 19 measured on day 19 by hematoxylin and eosin staining based assay; format: organism-based; settings: in vivo; in short: as §1
[12] = Tmax in Sprague-Dawley rat at 30 mg/kg, iv administered as bolus dose measured up to 1440 mins by UPLC-QTOF/MS analysis; format: ADME, organism-based; settings: in vivo
[13] = Toxicity in BALB/cAnNCrl mouse xenografted with human HCT116 cells assessed as effect on body weight at 15 to 30 mg/kg, po administered on day 1 to day 19 […]; format: organism-based; settings: in vivo; in short: as §1
[14] = molecular target: T1, Bromodomain-containing protein 4 (Homo sapiens, UniProt O60885); experiment: Inhibition of human recombinant His-tagged BRD4 BD2 domain using H-SGRGK(Ac)GGK(Ac)GLGK-(Ac)GGAK(Ac)RHRK(Biotin)-OH as substrate preincubated with enzyme for 30 mins followed by substrate addition measured after 30 mins by AlphaScreen assay
[15] = species on record: Homo sapiens; experiment: Inhibition of BRD4/HDAC in human HCT116 cells assessed as increase in caspase 3 cleavage at 0.2 to 0.5 uM measured after 24 hrs by Western blot analysis; format: cell-based
[16] = molecular target: T1, Bromodomain-containing protein 4; experiment: Inhibition of BRD4 in human HCT116 cells assessed as induction of autophagic flux by measuring accumulation of p62 at 0.5 uM after 24 hrs in presence of auto-phagolysosome inhibitor, bafilomycin-A1 by Western blot analysis; format: cell-based
In short: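 HCT-116 cells received 0.5 μM compound with or without bafilomycin-A1 for 24 hours. LC3 and p62 protein were then analysed by western blot.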

[17] = molecular target: T1, Bromodomain-containing protein 4; experiment: Inhibition of BRD4 in human HCT116 cells assessed as induction of autophagy by measuring LC3-I cleavage to LC3-II at 0.5 uM measured after 24 hrs by Western blot analysis; format: cell-based
In short: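 HCT-116 cells were treated for 24 hours with 0.5 μM, 2.0 μM or 10 μM agents. LC3 (LC3-I to LC3-II conversion) and p62 were then detected by western blot.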

[18] = Toxicity in BALB/cAnNCrl mouse xenografted with human HCT116 cells assessed as effect on kidney morphological changes at 15 to 30 mg/kg, po administered on day 1 to day 19 measured on day 19 by hematoxylin and eosin staining based assay; format: organism-based; settings: in vivo; in short: as §1
[19] = tested on: HCT-116; experiment: Induction of apoptosis in human HCT116 cells assessed as early apoptotic cells at 0.2 uM by Annexin-V FITC/propidium iodide staining-based flow cytometry (reference value: 2.8 %); format: functional
[20] = tested on: SW-620; experiment: Antiproliferative activity against human SW620 cells assessed as reduction in cell viability measured after 24 to 48 hrs by MTT assay; format: functional, cell-based
[21] = molecular target: Bromodomain-containing protein 2 (Homo sapiens, UniProt P25440); experiment: Inhibition of human recombinant His-tagged BRD2 BD1 domain expressed in Escherichia coli BL21(DE3)-R3-pRARE2 cells by AlphaScreen assay
[22] = tested on: NCM460; experiment: Cytotoxicity against human NCM460 cells; format: cell-based
In short: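 Antiproliferative IC50 values were measured by MTT assay across a panel of colorectal carcinoma cell lines and normal colorectal epithelial cells.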

[23] = tested on: Mus musculus; experiment: Increase in phosphorylated STAT3 expression in tumor tissue of BALB/cAnNCrl mouse xenografted with human HCT116 cells at 15 to 30 mg/kg, po administered on day 1 to day 19 measured on day 19 by immunohistochemical analysis; format: functional, organism-based; in short: as §2
[24] = AUC (0 to infinity) in Sprague-Dawley rat at 30 mg/kg, iv administered as bolus dose measured up to 1440 mins by UPLC-QTOF/MS analysis; format: ADME, organism-based; set-up: dose 30 mg/kg, route intravenous, time infinity; settings: in vivo
[25] = tested on: Mus musculus; experiment: Induction of autophagy in BALB/cAnNCrl mouse xenografted with human HCT116 cells assessed as increase in LC3-II level in tumor tissue at 15 to 30 mg/kg, po administered on day 1 to day 19 measured on day 19 by immunohistochemical analysis; format: functional, organism-based; in short: as §2
[26] = Cmax in Sprague-Dawley rat at 30 mg/kg, po measured up to 1440 mins by UPLC-QTOF/MS analysis; format: ADME, organism-based; set-up: dose 30 mg/kg, route oral; settings: in vivo

Sequence of Bromodomain-containing protein 2 (P25440 whole entry, the tested form may be a part): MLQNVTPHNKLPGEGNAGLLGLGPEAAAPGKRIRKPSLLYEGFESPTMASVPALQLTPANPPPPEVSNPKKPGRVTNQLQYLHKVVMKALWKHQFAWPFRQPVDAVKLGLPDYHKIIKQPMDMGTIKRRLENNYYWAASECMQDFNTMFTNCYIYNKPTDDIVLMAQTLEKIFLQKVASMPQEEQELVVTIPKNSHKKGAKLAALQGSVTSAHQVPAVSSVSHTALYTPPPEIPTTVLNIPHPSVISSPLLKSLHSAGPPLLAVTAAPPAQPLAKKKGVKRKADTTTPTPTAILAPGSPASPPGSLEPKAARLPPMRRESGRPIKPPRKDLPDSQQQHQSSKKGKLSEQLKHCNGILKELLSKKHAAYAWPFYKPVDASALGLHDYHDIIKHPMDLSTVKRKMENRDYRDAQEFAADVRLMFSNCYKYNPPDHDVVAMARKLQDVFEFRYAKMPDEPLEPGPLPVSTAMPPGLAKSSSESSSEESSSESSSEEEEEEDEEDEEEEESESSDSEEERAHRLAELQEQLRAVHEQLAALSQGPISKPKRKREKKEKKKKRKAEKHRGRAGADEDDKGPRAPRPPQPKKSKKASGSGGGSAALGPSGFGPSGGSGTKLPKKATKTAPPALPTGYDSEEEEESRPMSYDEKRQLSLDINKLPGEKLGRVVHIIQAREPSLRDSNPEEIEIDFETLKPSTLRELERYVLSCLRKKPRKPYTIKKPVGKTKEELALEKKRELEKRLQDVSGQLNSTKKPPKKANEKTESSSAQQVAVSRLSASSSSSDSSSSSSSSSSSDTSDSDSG
Sequence of Histone deacetylase 5 (Q9UQL6 whole entry, the tested form may be a part): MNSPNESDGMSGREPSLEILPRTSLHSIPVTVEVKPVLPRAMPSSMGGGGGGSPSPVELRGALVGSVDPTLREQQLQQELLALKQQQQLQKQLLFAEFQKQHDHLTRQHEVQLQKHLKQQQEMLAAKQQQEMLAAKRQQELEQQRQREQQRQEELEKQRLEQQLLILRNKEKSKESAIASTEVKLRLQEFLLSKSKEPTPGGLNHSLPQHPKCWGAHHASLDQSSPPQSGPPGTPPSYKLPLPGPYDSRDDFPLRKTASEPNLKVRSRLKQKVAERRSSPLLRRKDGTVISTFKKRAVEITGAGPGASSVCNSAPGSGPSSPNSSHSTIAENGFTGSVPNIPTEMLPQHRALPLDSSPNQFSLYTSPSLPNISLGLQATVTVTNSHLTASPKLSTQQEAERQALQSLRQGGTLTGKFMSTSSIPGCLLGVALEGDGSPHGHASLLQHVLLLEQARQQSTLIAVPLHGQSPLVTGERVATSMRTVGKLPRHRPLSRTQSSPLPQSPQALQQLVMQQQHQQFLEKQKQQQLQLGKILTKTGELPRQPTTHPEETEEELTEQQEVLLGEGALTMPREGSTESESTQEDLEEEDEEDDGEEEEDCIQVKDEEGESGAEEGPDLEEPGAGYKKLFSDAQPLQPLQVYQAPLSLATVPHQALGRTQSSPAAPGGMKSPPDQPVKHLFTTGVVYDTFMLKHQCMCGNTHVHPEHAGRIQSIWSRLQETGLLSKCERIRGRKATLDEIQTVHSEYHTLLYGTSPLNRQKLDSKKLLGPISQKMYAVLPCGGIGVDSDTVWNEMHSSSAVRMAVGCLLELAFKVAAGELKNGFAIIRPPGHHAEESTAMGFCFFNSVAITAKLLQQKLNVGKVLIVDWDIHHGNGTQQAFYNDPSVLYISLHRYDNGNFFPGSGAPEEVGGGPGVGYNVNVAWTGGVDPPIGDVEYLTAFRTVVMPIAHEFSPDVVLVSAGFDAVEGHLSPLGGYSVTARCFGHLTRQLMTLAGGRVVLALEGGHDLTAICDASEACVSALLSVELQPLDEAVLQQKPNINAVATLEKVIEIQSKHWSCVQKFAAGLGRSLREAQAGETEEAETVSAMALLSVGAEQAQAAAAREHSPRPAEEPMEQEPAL

IC50 [2]: > 10000 nM
IC50 [5]: 450 nM
IC50 [14]: 2050 nM
inhibition [16]: inactive
inhibition [17]: Active
IC50 [20]: 1780 nM
IC50 [21]: 16400 nM
Compound: Cc1cc(-c2nc3sc4c(c3c(=O)[nH]2)CCN(C)C4)cc(C)c1OCCCCCC(=O)NO
inhibition [1]: Active
inhibition [3]: Active
Activity [4]: Non-Toxic
inhibition [6]: Active
Activity [7]: Dose-dependent effect
inhibition [8]: Active
AUC(0-inf) [9]: 63.3 µg·h/mL
Activity [10]: 7.01%
Activity [11]: Non-Toxic
Tmax [12]: 7.2 min
Activity [13]: Non-Toxic
inhibition [15]: Active
Activity [18]: Non-Toxic
Activity [19]: 8.2%
Activity [22]: Non-Toxic
Activity [23]: inactive
AUC(0-inf) [24]: 156 µg·h/mL
Activity [25]: Active
Cmax [26]: 5360 ng/mL
